Assay results reported in publication PMC9302689 (British Journal of Clinical Pharmacology, 2022).

Tested on: healthy male subjects
Experiment: Pharmaco-EEG
Assay type: in vivo, human
Conditions: 12-hour post-dose period
How it was run: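 Continuous EEG was recorded from 21 electrodes placed by the 10–20 system, with mastoid electrodes replacing the earlobe ones. Recordings followed IPEG guidelines, twice pre-dose and at 0.5–10 h post-dose. Power spectra for Fz-Cz and Pz-O derivations were split into bands to give total band power (μV). Values were ln-transformed, analysed by MMRM over 12 h against pooled placebo, and back-transformed.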

CN1CCC23CCCCC2C1Cc1ccc(C(N)=O)cc13 (stereo not drawn) [ALKS 7119, (9α, 13α)‐17‐methylmorphinan‐3‐carboxamide]
Alpha-power Fz-Cz, LSM CFB (3 mg single oral dose): 0.01 Hz | Alpha-power Fz-Cz, estimate of difference compared to placebo (3 mg single oral dose): 0 [−0.97, 0.97] P = 1.00 Hz | Alpha-power Pz-Oz, LSM CFB (3 mg single oral dose): −0.06 Hz | Alpha-power Pz-Oz, estimate of difference compared to placebo (3 mg single oral dose): −0.16 [−0.41, 0.10] P = .23 Hz | Beta-power Fz-Cz, LSM CFB (3 mg single oral dose): 0.03 Hz | Beta-power Fz-Cz, estimate of difference compared to placebo (3 mg single oral dose): −0.09 [−0.31, 0.14] P = .45 Hz | Beta-power Pz-Oz, LSM CFB (3 mg single oral dose): −0.03 Hz | Beta-power Pz-Oz, estimate of difference compared to placebo (3 mg single oral dose): −0.16 [−0.36, 0.04] P = .11 Hz | Delta-power Fz-Cz, LSM CFB (3 mg single oral dose): 0 Hz | Delta-power Fz-Cz, estimate of difference compared to placebo (3 mg single oral dose): −0.11 [−0.32, 0.10] P = .32 Hz | Delta-power Pz-Oz, LSM CFB (3 mg single oral dose): −0.12 Hz | Delta-power Pz-Oz, estimate of difference compared to placebo (3 mg single oral dose): −0.18 [−0.41, 0.05] P = .12 Hz | Gamma-power Fz-Cz, LSM CFB (3 mg single oral dose): 0.05 Hz | Gamma-power Fz-Cz, estimate of difference compared to placebo (3 mg single oral dose): −0.04 [−0.25, 0.16] P = .66 Hz | Gamma-power Pz-Oz, LSM CFB (3 mg single oral dose): 0.09 Hz | Gamma-power Pz-Oz, estimate of difference compared to placebo (3 mg single oral dose): −0.12 [−0.37, 0.13] P = .35 Hz | Theta-power Fz-Cz, LSM CFB (3 mg single oral dose): −0.06 Hz | Theta-power Fz-Cz, estimate of difference compared to placebo (3 mg single oral dose): −0.14 [−0.36, 0.09] P = .23 Hz | Theta-power Pz-Oz, LSM CFB (3 mg single oral dose): −0.1 Hz | Theta-power Pz-Oz, estimate of difference compared to placebo (3 mg single oral dose): −0.17 [−0.40, 0.06] P = .15 Hz | Alpha-power Fz-Cz, LSM CFB (10 mg single oral dose): 0.09 Hz | Alpha-power Fz-Cz, estimate of difference compared to placebo (10 mg single oral dose): 0.15 [−0.94, 1.24] P = .79 Hz | Alpha-power Pz-Oz, LSM CFB (10 mg single oral dose): 0.11 Hz | Alpha-power Pz-Oz, estimate of difference compared to placebo (10 mg single oral dose): 0.01 [−0.25, 0.27] P = .94 Hz | Beta-power Fz-Cz, LSM CFB (10 mg single oral dose): 0.08 Hz | Beta-power Fz-Cz, estimate of difference compared to placebo (10 mg single oral dose): −0.03 [−0.26, 0.19] P = .78 Hz | Beta-power Pz-Oz, LSM CFB (10 mg single oral dose): 0.14 Hz | Beta-power Pz-Oz, estimate of difference compared to placebo (10 mg single oral dose): 0.01 [−0.19, 0.21] P = .91 Hz | Delta-power Fz-Cz, LSM CFB (10 mg single oral dose): 0.05 Hz | Delta-power Fz-Cz, estimate of difference compared to placebo (10 mg single oral dose): −0.05 [−0.26, 0.16] P = .65 Hz | Delta-power Pz-Oz, LSM CFB (10 mg single oral dose): 0.07 Hz | Delta-power Pz-Oz, estimate of difference compared to placebo (10 mg single oral dose): 0.01 [−0.23, 0.24] P = .96 Hz | Gamma-power Fz-Cz, LSM CFB (10 mg single oral dose): 0.09 Hz | Gamma-power Fz-Cz, estimate of difference compared to placebo (10 mg single oral dose): −0.01 [−0.21, 0.21] P = .95 Hz | Gamma-power Pz-Oz, LSM CFB (10 mg single oral dose): 0.13 Hz | Gamma-power Pz-Oz, estimate of difference compared to placebo (10 mg single oral dose): −0.08 [−0.33, 0.17] P = .54 Hz | Theta-power Fz-Cz, LSM CFB (10 mg single oral dose): 0.02 Hz | Theta-power Fz-Cz, estimate of difference compared to placebo (10 mg single oral dose): −0.05 [−0.28, 0.18] P = .65 Hz | Theta-power Pz-Oz, LSM CFB (10 mg single oral dose): 0.04 Hz | Theta-power Pz-Oz, estimate of difference compared to placebo (10 mg single oral dose): −0.03 [−0.26, 0.20] P = .79 Hz | Alpha-power Fz-Cz, LSM CFB (25 mg single oral dose): −0.01 Hz | Alpha-power Pz-Oz, LSM CFB (25 mg single oral dose): −0.01 Hz | Alpha-power Pz-Oz, estimate of difference compared to placebo (25 mg single oral dose): −0.11 [−0.36, 0.15] P = .41 Hz | Beta-power Fz-Cz, LSM CFB (25 mg single oral dose): 0.05 Hz | Beta-power Fz-Cz, estimate of difference compared to placebo (25 mg single oral dose): −0.06 [−0.28, 0.16] P = .58 Hz | Beta-power Pz-Oz, LSM CFB (25 mg single oral dose): 0.08 Hz | Beta-power Pz-Oz, estimate of difference compared to placebo (25 mg single oral dose): −0.04 [−0.24, 0.15] P = .66 Hz | Delta-power Fz-Cz, LSM CFB (25 mg single oral dose): −0.04 Hz | Delta-power Fz-Cz, estimate of difference compared to placebo (25 mg single oral dose): −0.14 [−0.35, 0.07] P = .19 Hz | Delta-power Pz-Oz, LSM CFB (25 mg single oral dose): 0 Hz | Delta-power Pz-Oz, estimate of difference compared to placebo (25 mg single oral dose): −0.06 [−0.31, 0.17] P = .61 Hz | Gamma-power Fz-Cz, LSM CFB (25 mg single oral dose): 0.06 Hz | Gamma-power Fz-Cz, estimate of difference compared to placebo (25 mg single oral dose): −0.04 [−0.04, 0.16] P = .69 Hz | Gamma-power Pz-Oz, LSM CFB (25 mg single oral dose): 0.16 Hz | Gamma-power Pz-Oz, estimate of difference compared to placebo (25 mg single oral dose): −0.05 [−0.30, 0.20] P = .70 Hz | Theta-power Fz-Cz, LSM CFB (25 mg single oral dose): −0.06 Hz | Theta-power Fz-Cz, estimate of difference compared to placebo (25 mg single oral dose): −0.13 [−0.36, 0.09] P = .24 Hz | Theta-power Pz-Oz, LSM CFB (25 mg single oral dose): −0.04 Hz | Theta-power Pz-Oz, estimate of difference compared to placebo (25 mg single oral dose): −0.11 [−0.35, 0.12] P = .33 Hz | Alpha-power Fz-Cz, LSM CFB (50 mg single oral dose): 0.08 Hz | Alpha-power Fz-Cz, estimate of difference compared to placebo (50 mg single oral dose): 0.13 [−0.81, 1.07] P = .79 Hz | Alpha-power Pz-Oz, LSM CFB (50 mg single oral dose): 0.03 Hz | Alpha-power Pz-Oz, estimate of difference compared to placebo (50 mg single oral dose): −0.06 [−0.32, 0.19] P = .62 Hz | Beta-power Fz-Cz, LSM CFB (50 mg single oral dose): 0.04 Hz | Beta-power Fz-Cz, estimate of difference compared to placebo (50 mg single oral dose): −0.07 [−0.31, 0.15] P = .51 Hz | Beta-power Pz-Oz, LSM CFB (50 mg single oral dose): 0.13 Hz | Beta-power Pz-Oz, estimate of difference compared to placebo (50 mg single oral dose): 0 [−0.20, 0,20] P = 1.00 Hz | Delta-power Fz-Cz, LSM CFB (50 mg single oral dose): 0 Hz | Delta-power Fz-Cz, estimate of difference compared to placebo (50 mg single oral dose): −0.10 [−0.31, 0.11] P = .34 Hz | Delta-power Pz-Oz, LSM CFB (50 mg single oral dose): 0.08 Hz | Delta-power Pz-Oz, estimate of difference compared to placebo (50 mg single oral dose): 0.02 [−0.21, 0.25] P = .87 Hz | Gamma-power Fz-Cz, LSM CFB (50 mg single oral dose): 0.01 Hz | Gamma-power Fz-Cz, estimate of difference compared to placebo (50 mg single oral dose): −0.09 [−0.31, 0.11] P = .39 Hz | Gamma-power Pz-Oz, LSM CFB (50 mg single oral dose): 0.08 Hz | Gamma-power Pz-Oz, estimate of difference compared to placebo (50 mg single oral dose): −0.12 [−0.38, 0.13] P = .33 Hz | Theta-power Fz-Cz, LSM CFB (50 mg single oral dose): 0.02 Hz | Theta-power Fz-Cz, estimate of difference compared to placebo (50 mg single oral dose): −0.05 [−0.28, 0.17] P = .64 Hz | Theta-power Pz-Oz, LSM CFB (50 mg single oral dose): 0.08 Hz | Theta-power Pz-Oz, estimate of difference compared to placebo (50 mg single oral dose): 0.01 [−0.23, 0.24] P = .95 Hz | Alpha-power Fz-Cz, LSM CFB (75 mg single oral dose): 0.16 Hz | Alpha-power Fz-Cz, estimate of difference compared to placebo (75 mg single oral dose): 0.32 [−0.64, 1.29] P = .51 Hz | Alpha-power Pz-Oz, LSM CFB (75 mg single oral dose): 0.14 Hz | Alpha-power Pz-Oz, estimate of difference compared to placebo (75 mg single oral dose): 0.04 [−0.22, 0.30] P = .75 Hz | Beta-power Fz-Cz, LSM CFB (75 mg single oral dose): 0.21 Hz | Beta-power Fz-Cz, estimate of difference compared to placebo (75 mg single oral dose): 0.09 [−0.13, 0.32] P = .40 Hz | Beta-power Pz-Oz, LSM CFB (75 mg single oral dose): 0.17 Hz | Beta-power Pz-Oz, estimate of difference compared to placebo (75 mg single oral dose): 0.04 [−0.16, 0.24] P = .69 Hz | Delta-power Fz-Cz, LSM CFB (75 mg single oral dose): 0.17 Hz | Delta-power Fz-Cz, estimate of difference compared to placebo (75 mg single oral dose): 0.06 [−0.15, 0.27] P = .55 Hz | Delta-power Pz-Oz, LSM CFB (75 mg single oral dose): 0.1 Hz | Delta-power Pz-Oz, estimate of difference compared to placebo (75 mg single oral dose): 0.04 [−0.21, 0.27] P = .76 Hz | Gamma-power Fz-Cz, LSM CFB (75 mg single oral dose): 0.27 Hz | Gamma-power Fz-Cz, estimate of difference compared to placebo (75 mg single oral dose): 0.17 [−0.03, 0.37] P = .10 Hz | Gamma-power Pz-Oz, LSM CFB (75 mg single oral dose): 0.27 Hz | Gamma-power Pz-Oz, estimate of difference compared to placebo (75 mg single oral dose): 0.06 [−0.19, 0.32] P = .64 Hz | Theta-power Fz-Cz, LSM CFB (75 mg single oral dose): 0.18 Hz | Theta-power Fz-Cz, estimate of difference compared to placebo (75 mg single oral dose): 0.11 [−0.12, 0.33] P = .34 Hz
